Activity calls are given as the source filed them. No cut-off for these calls is given here.
Experiments:
[1] = tested on: Fibroblast; test: Inhibition of lysosomal defects in Sanfilippo-B patient derived human fibroblast cells assessed as dispersion of lysosomes all over the cytoplasm at 20 uM incubated for 48 hrs by LAMP1 staining based indirect immunofluorescence assay; type: functional, cell-based
In short: (§1)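 HDFa, MPS IIIA, MPS IIIB and MPS I patient fibroblasts in DMEM, 10% FBS, grown 48 h on coverslips with 20 μM compound. Double immunostained for HS (10E4) and Lamp1 with DAPI, confocal imaging. Mean fluorescence intensity expressed relative to untreated cells (d-enantiomers: percent positive cells), 50 random cells from three experiments.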

[2] = tested on: SK-N-BE(2); test: Inhibition of heparan sulfate accumulation on cell membrane in NAGLU-silenced human SK-NBE cells clone at 20 uM incubated for 48 hrs by indirect immunofluorescence staining analysis; type: functional, cell-based
In short: (§2)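 Control and NAGLU-silenced SK-NBE clones grown on coverslips with 20 μM compound for 48 h. Fixed in 3.7% formaldehyde, permeabilized with saponin/BSA buffer, stained with anti-Lamp1 or anti-HS 10E4 for 1 h, then Alexa secondaries. Confocal imaging with 63× objective. Scored as percent cells with enlarged Lamp1 structures or membrane HS, plus mean fluorescence intensity, over 50 random cells from three experiments.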

[3] = Cytotoxicity against human CuFi cells assessed as induction of apoptosis upto 100 uM; type: toxicity, cell-based
[4] = tested on: HaCaT; test: Antiproliferative activity against human HaCaT cells upto 100 uM; type: toxicity, cell-based
[5] = tested on: IB3-1; test: Cytotoxicity against human IB3-1 cells assessed as induction of apoptosis upto 100 uM; type: toxicity, cell-based; conditions: ib3-1, 100 µM
[6] = tested on: HeLa; test: Inhibition of heparan sulfate accumulation on cell membrane in human HeLa cells at 20 uM incubated for 48 hrs by indirect immunofluorescence staining analysis; type: functional, cell-based
In short: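 HeLa cells grown 48 h with compound, then immunostained with anti-HS antibody 10E4 to gauge membrane HS.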

[7] = tested on: SK-N-BE(2); test: Inhibition of lysosomal defects in NAGLU-silenced human SK-NBE cell clones assessed as reduction in accumulation of enlarged LAMP1-positive lysosomal structures within the cytoplasm at 20 uM incubated for 48 hrs by LAMP1 staining based indirect immunofluorescence assay; type: functional; in short: as §2
[8] = tested on: Fibroblast; test: Inhibition of lysosomal defects in Sanfilippo-B patient derived human fibroblast cells assessed as reduction in more concentrated lysosomal distribution in the perinuclear region of the cytoplasm at 20 uM incubated for 48 hrs by LAMP1 staining based indirect immunofluorescence assay; type: functional, cell-based; in short: as §1
[9] = tested on: Fibroblast; test: Inhibition of lysosomal defects in Sanfilippo-B patient derived human fibroblast cells assessed as reduction in accumulation of enlarged LAMP1-positive lysosomal structures within the cytoplasm at 20 uM incubated for 48 hrs by LAMP1 staining based indirect immunofluorescence assay; type: functional, cell-based; in short: as §1
[10] = tested on: HaCaT; test: Cytotoxicity against human HaCaT cells assessed as induction of apoptosis upto 100 uM; type: toxicity, cell-based
[11] = tested on: SK-N-BE(2); test: Effect on heparan sulfate changes in human SK-NBE cell membrane at 20 uM incubated for 48 hrs by indirect immunofluorescence staining analysis; type: functional, cell-based; in short: as §2
[12] = tested on: HeLa; test: Cytotoxicity against human HeLa cells assessed as reduction in cell viability at 20 uM incubated for 48 hrs by trypan blue exclusion method; type: functional, cell-based
In short: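 HeLa cells seeded at 100,000 per well and grown overnight in complete RPMI. Exposed to 20 μM compound in the same medium for 48 h at 37 °C; untreated mock as control. Cells trypsinized, live cells counted by trypan blue exclusion on an automated counter. Means of three independent experiments, each in triplicate, with s.e.m.; Student's t-test, p < 0.05.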

[13] = tested on: Fibroblast; test: Effect on heparan sulfate changes in human fibroblast cells at 20 uM incubated for 48 hrs by indirect immunofluorescence staining analysis; type: functional, cell-based; in short: as §1
[14] = Antiproliferative activity against human CuFi cells upto 100 uM; type: toxicity, cell-based
[15] = tested on: SK-N-BE(2); test: Effect on lysosome size and distribution in human SK-NBE cell clone assessed as at 20 uM incubated for 48 hrs by LAMP1 staining based indirect immunofluorescence assay; type: functional; in short: as §2
[16] = tested on: IB3-1; test: Antiproliferative activity against human IB3-1 cells upto 100 uM; type: toxicity, cell-based; conditions: ib3-1, 100 µM
[17] = tested on: SK-N-BE(2); test: Inhibition of lysosomal defects in NAGLU-silenced human SK-NBE cell clones assessed as dispersion of lysosomes all over the cytoplasm at 20 uM incubated for 48 hrs by LAMP1 staining based indirect immunofluorescence assay; type: functional; in short: as §2
[18] = tested on: Fibroblast; test: Inhibition of lysosomal defects in MPS-1 patient derived human fibroblast cells assessed as reduction in accumulation of enlarged LAMP1-positive lysosomal structures within the cytoplasm at 20 uM incubated for 48 hrs by LAMP1 staining based indirect immunofluorescence assay; type: functional, cell-based; in short: as §1
[19] = tested on: Fibroblast; test: Inhibition of heparan sulfate accumulation on cell membrane in Sanfilippo-A patient derived human fibroblast cells at 20 uM incubated for 48 hrs by indirect immunofluorescence staining analysis; type: functional, cell-based; in short: as §1
[20] = tested on: Fibroblast; test: Inhibition of lysosomal defects in Sanfilippo-A patient derived human fibroblast cells assessed as reduction in accumulation of enlarged LAMP1-positive lysosomal structures within the cytoplasm at 20 uM incubated for 48 hrs by LAMP1 staining based indirect immunofluorescence assay; type: functional, cell-based; in short: as §1
[21] = tested on: Fibroblast; test: Inhibition of heparan sulfate accumulation on cell membrane in Sanfilippo-B patient derived human fibroblast cells at 20 uM incubated for 48 hrs by indirect immunofluorescence staining analysis; type: functional, cell-based; in short: as §1
[22] = tested on: Fibroblast; test: Inhibition of heparan sulfate accumulation on cell membrane in MPS-1 patient derived human fibroblast cells at 20 uM incubated for 48 hrs by indirect immunofluorescence staining analysis; type: functional, cell-based; in short: as §1
[23] = tested on: SK-N-BE(2); test: Inhibition of lysosomal defects in NAGLU-silenced human SK-NBE cell clones assessed as reduction in more concentrated lysosomal distribution in the perinuclear region of the cytoplasm at 20 uM incubated for 48 hrs by LAMP1 staining based indirect immunofluorescence assay; type: functional; in short: as §2

| Structure (SMILES) | inhibition [1] | inhibition [2] | Activity [3] | Activity [4] | Activity [5] | inhibition [6] | inhibition [7] | inhibition [8] | inhibition [9] | Activity [10] | Activity [11] | Activity [12] | Activity [13] | Activity [14] | Activity [15] | Activity [16] | inhibition [17] | inhibition [18] | inhibition [19] | inhibition [20] | other results |
| --- | --- | --- | --- | --- | --- | --- | --- | --- | --- | --- | --- | --- | --- | --- | --- | --- | --- | --- | --- | --- | --- |
| CCCCCCCCCOCCCCCN1C[C@@H](O)[C@H](O)[C@@H](O)[C@@H]1CO.Cl | inactive | inactive | Non-Toxic | Non-Toxic | Non-Toxic | inactive | inactive | inactive | inactive | Non-Toxic | inactive | inactive | inactive | Non-Toxic | inactive | Non-Toxic |  |  |  |  |  |
| OC[C@H]1NC[C@H](O)[C@@H](O)[C@@H]1O | inactive |  |  |  |  |  | inactive | inactive | inactive |  |  | inactive | inactive |  | inactive |  | inactive | inactive | inactive | inactive | inhibition [21]: inactive; inhibition [22]: inactive; inhibition [23]: inactive |
| CCCCN1C[C@H](O)[C@@H](O)[C@H](O)[C@H]1CO | inactive |  |  |  |  |  | inactive | inactive | inactive |  |  | inactive | inactive |  | inactive |  | inactive | inactive | inactive | inactive | inhibition [21]: inactive; inhibition [22]: inactive; inhibition [23]: inactive |
| CCCCCCOCCCCCN1C[C@@H](O)[C@H](O)[C@@H](O)[C@@H]1CO.Cl | inactive | inactive | Non-Toxic | Non-Toxic | Non-Toxic | inactive | inactive | inactive | inactive | Non-Toxic | inactive | inactive | inactive | Non-Toxic | inactive | Non-Toxic |  |  |  |  |  |
| CCCCCCCCCN1C[C@@H](O)[C@H](O)[C@@H](O)[C@@H]1CO.Cl | inactive | inactive | Non-Toxic | Non-Toxic | Non-Toxic | inactive | inactive | inactive | inactive | Non-Toxic | inactive | inactive | inactive | Non-Toxic | inactive | Non-Toxic |  |  |  |  |  |
